Data from publication PMC7820547 (iScience, 2021).
Changes are numbered by the printed parent chain.

Columns and labels:
hSHMT1 WT = biological target: T1, hSHMT1 WT (Homo sapiens, UniProt P34896); assay: Surface plasmon resonance binding of Gly-DCA to hSHMT1 WT
T1 sequence (P34896 1-483): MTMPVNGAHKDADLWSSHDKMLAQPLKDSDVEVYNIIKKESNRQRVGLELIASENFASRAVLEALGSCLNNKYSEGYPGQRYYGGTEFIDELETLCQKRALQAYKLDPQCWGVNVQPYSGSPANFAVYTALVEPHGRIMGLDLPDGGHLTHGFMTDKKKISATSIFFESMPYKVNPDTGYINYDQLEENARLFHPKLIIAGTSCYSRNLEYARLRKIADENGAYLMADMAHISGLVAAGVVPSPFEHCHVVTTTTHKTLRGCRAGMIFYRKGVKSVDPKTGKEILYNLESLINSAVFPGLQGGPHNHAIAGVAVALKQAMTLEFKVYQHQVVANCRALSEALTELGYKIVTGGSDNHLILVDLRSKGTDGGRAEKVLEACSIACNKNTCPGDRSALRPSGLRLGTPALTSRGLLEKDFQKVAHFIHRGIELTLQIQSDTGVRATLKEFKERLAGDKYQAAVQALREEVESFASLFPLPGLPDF
In short: (§1)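 His6-hSHMT1, wild type or point mutant, was captured fresh on an NTA sensor chip each cycle. Contact 30 s, dissociation 300 s; Kd by Scatchard analysis.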

hSHMT1 E75L = biological target: T2, hSHMT1 E75L (Homo sapiens, UniProt P34896, E75L); assay: Surface plasmon resonance binding of Gly-DCA to mutant hSHMT1 E75L
T2 sequence (P34896 1-483 E75L): T1 sequence (P34896 1-483) with E75L
In short: as §1

hSHMT1 R402A = biological target: T3, hSHMT1 R402A (Homo sapiens, UniProt P34896, R402A); assay: Surface plasmon resonance binding of Gly-DCA to mutant hSHMT1 R402A; conditions: SPR, 25°C
T3 sequence (P34896 1-483 R402A): T1 sequence (P34896 1-483) with R402A
In short: as §1

hSHMT2 WT = biological target: T4, hSHMT2 WT (Homo sapiens, UniProt P34897); assay: Surface plasmon resonance binding of Gly-DCA to hSHMT2 WT
T4 sequence (P34897 30-504): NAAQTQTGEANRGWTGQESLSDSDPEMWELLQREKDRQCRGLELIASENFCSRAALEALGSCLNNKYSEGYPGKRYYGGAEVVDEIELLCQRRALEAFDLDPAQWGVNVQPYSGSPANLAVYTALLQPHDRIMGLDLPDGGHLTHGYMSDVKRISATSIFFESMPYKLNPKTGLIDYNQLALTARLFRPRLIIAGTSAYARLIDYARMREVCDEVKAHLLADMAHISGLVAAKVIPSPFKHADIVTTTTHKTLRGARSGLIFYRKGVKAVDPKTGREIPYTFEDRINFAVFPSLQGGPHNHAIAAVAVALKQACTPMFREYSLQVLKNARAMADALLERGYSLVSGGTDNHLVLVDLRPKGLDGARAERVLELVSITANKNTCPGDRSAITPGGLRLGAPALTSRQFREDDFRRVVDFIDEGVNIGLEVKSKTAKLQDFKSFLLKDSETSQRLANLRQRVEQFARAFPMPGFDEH
In short: (§2)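 Wild-type or mutant His6-hSHMT2 was captured on an NTA sensor chip in each cycle. Analyte (test compound) was run at 0.8, 0.4, 0.2, 0.1, 0.05 and 0.025 µM in 10 mM HEPES pH 7.5, 200 mM NaCl, 2 mM β-mercaptoethanol, 50 µM PLP, 0.01% Tween 20 and 5% DMSO. Contact 30 s, dissociation 300 s; Scatchard-derived Kd.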

hSHMT2 E98L = biological target: T5, hSHMT2 E98L (Homo sapiens, UniProt P34897, E98L); assay: Surface plasmon resonance binding of Gly-DCA to mutant hSHMT2 E98L; conditions: SPR, 25°C
T5 sequence (P34897 30-504 E98L): T4 sequence (P34897 30-504) with E69L
In short: as §2

hSHMT2 R425A = biological target: T6, hSHMT2 R425A (Homo sapiens, UniProt P34897, R425A); assay: Surface plasmon resonance binding of Gly-DCA to mutant hSHMT2 R425A; conditions: SPR, 25°C
T6 sequence (P34897 30-504 R425A): T4 sequence (P34897 30-504) with R396A
In short: as §2

hSHMT2 [1] = biological target: T7, hSHMT2 (Homo sapiens, UniProt P34897); assay: Isothermal titration calorimetry; type: binding
T7 sequence (P34897 30-504): T4 sequence (P34897 30-504)
In short: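 Purified His6-hSHMT2 (28.9 µM) in the cell was titrated with 300 µM test compound from the syringe at 37 °C, stirring 750 rpm. One small initial injection, then 12 injections at 180 s intervals; thermodynamic parameters were calculated from the titration.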

hSHMT1 [2] = biological target: T8, hSHMT1 (Homo sapiens, UniProt P34896); assay: Differential scanning calorimetry; type: binding; conditions: DSC, 50 μM Gly-DCA, 18 μM hSHMT1; Tm without ligand 69.6°C
T8 sequence (P34896 1-483): T1 sequence (P34896 1-483)
In short: (§3)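 Recombinant His6-tagged human enzyme from E. coli BL21(DE3)pLysS, Ni-NTA then gel filtration. Scanned 20 to 110 °C at 1 °C/min in 10 mM HEPES pH 7.5, 0.5 mM EDTA, 2 mM β-mercaptoethanol and 1% DMSO, with 18 µM (1.0 mg/mL) enzyme and 50 µM test compound. hSHMT1 used 100 mM NaCl and no PLP; hSHMT2 used 200 mM NaCl and 50 µM PLP. Non-two-state denaturation model fitted.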

hSHMT2 [3] = biological target: T7, hSHMT2; assay: Differential scanning calorimetry; type: binding; conditions: DSC, 50 μM Gly-DCA, 18 μM hSHMT2, 50 μM PLP; Tm without ligand 65.1°C
In short: as §3

hSHMT1 [4] = biological target: T8, hSHMT1; conditions: ITC, ref Nonaka et al., 2019, cited from earlier work
hSHMT2 [5] = biological target: T7, hSHMT2; assay: Inhibition assay of Ser-Gly conversion; type: biochemical
[6] = ITC, 37°C, pH 7.5, 200 mM NaCl, 50 μM PLP

CC(CCC(=O)NCC(=O)O)C1CCC2C3CCC4CC(O)CCC4(C)C3CC(O)C12C (stereo not shown) [Gly-DCA, glycodeoxycholic acid]
Kd (hSHMT1 WT): 7.6 µM | Kd (hSHMT1 E75L): 73.5 µM | binding affinity for hSHMT1 R402A (hSHMT1 R402A): too weak to quantitate | Kd (hSHMT2 WT): 0.064 µM | binding affinity for hSHMT2 E98L (hSHMT2 E98L): too weak to quantitate | binding affinity for hSHMT2 R425A (hSHMT2 R425A): too weak to quantitate | Kd (hSHMT2 [1]): 0.25 µM | hSHMT2 N (stoichiometry, binding ratio) (hSHMT2 [1]; ITC, 37°C): 0.83 | hSHMT2 ΔG (hSHMT2 [1]; [6]): -9.4 kcal/mol | hSHMT2 ΔH (hSHMT2 [1]; [6]): -8.6 kcal/mol | hSHMT2 −TΔS (hSHMT2 [1]; [6]): -0.8 kcal/mol | Tm of hSHMT1 w/ Gly-DCA (hSHMT1 [2]): 78.8 °C | Tm of hSHMT2 w/ Gly-DCA (hSHMT2 [3]): 77.4 °C | hSHMT1 ΔG (hSHMT1 [4]; 100 mM NaCl, 0 µM PLP): -7.4 kcal/mol | hSHMT1 ΔH (hSHMT1 [4]; 100 mM NaCl, 0 µM PLP): -2.2 kcal/mol | hSHMT1 −TΔS (hSHMT1 [4]; 100 mM NaCl, 0 µM PLP): -5.2 kcal/mol | hSHMT1 N (stoichiometry, binding ratio) (hSHMT1 [4]): 1.06 | Kd (hSHMT1 [4]; read-out: hSHMT1 Kd, 100 mM NaCl, 0 µM PLP): 5.7 µM

C[C@H](CCC(=O)NCCS(=O)(=O)O)[C@H]1CC[C@H]2[C@@H]3CC[C@@H]4C[C@H](O)CC[C@]4(C)[C@H]3CC[C@]12C [Tau-LCA, taurolithocholic acid]
IC50 (hSHMT2 [5]): 2.6 µM
